Active and inactive are the calls of the source.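 The calls were made as follows, unless noted: active = compounds giving at least 50% inhibition in the cell-based MKP-3 phosphatase rescue imaging test; inactive = the rest.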
How the values were obtained:
[1] = inhibitors of TNFa-induced NFkB p65 translocation, primary screen, imaging, HUVEC, MLSMR starter and 10KST1 sets (AID 438;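 active = inhibition above 20% together with a positive visual image hit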;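 also: compound added about 3h40 before a 20 min TNFalpha stimulation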;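 as to inhibition: signal is the nuclear over cytoplasmic p65 intensity ratio per well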); settings: HUVEC TNFa-induced p65 nuclear translocation; cell count: measured here: nuclei count (cytotoxicity indicator), at 2.08 µM; inhibition: at 2 µM, stronger effect = higher value, 0% TNFa-plus-vehicle, 100% no-TNFa wells
[2] = inhibitors of E-selectin induction by TNFa, primary screen, imaging, HUVEC, immunofluorescence, MLSMR starter and 10KST1 sets (AID 487;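 active = visually confirmed hit in the image check and inhibition above 20%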;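 as to inhibition: signal is fraction of cell area covered by stained E-selectin grains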;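 as to nuclei count: 100% = median nuclei count of all wells on the same plate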); settings: HUVEC TNFalpha-induced E-selectin immunofluorescence imaging, at 2 µM; inhibition: stronger effect = higher value; nuclei count: measured here: cell number, toxicity
[3] = DUSP6 inhibitors restoring Erk phosphorylation by chemical complementation, primary imaging in DUSP6-transfected HeLa (AID 609); settings: HeLa MKP-3 transfected, phospho-Erk imaging KS statistic, at 10 µM, cells stimulated with TPA for 15 min;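 as to inhibition: phospho-Erk level distribution per well compared with pooled transfected vehicle control wells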
[4] = target: Dual specificity protein phosphatase 6 (Homo sapiens) (UniProt Q16828); assay: as above; settings: HeLa MKP-3 transfected, phospho-Erk imaging KS statistic; at 10 µM; stronger effect = higher value; cells stimulated with TPA for 15 min
Chain of Dual specificity protein phosphatase 6 (Homo sapiens) (Q16828 whole entry, looked up): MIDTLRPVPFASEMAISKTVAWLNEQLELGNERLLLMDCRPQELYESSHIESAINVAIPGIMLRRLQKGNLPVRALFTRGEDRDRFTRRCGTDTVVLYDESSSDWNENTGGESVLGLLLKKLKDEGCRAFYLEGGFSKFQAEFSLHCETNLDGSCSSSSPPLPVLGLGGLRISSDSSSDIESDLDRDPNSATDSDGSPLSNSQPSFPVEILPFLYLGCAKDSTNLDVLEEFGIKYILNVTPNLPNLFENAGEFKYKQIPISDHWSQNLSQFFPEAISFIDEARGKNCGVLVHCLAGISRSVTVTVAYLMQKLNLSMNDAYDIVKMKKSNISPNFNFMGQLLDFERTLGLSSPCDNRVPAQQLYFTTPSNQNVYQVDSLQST

[5] = target: Voltage-gated potassium channel subunit beta-2 (Rattus norvegicus) (UniProt P62483); assay: KvBeta enzyme negative modulators, primary screen, biochemical, NADPH fluorescence (AID 622;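 active = fluorescence slope higher than the sample average by over 3 SD, cut at about -0.22 in these data, passing the limit was not always enough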;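 also: slope of raw intensity against log time taken from 70 to 1610 s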); settings: recombinant KvBeta, 4-cyanobenzaldehyde reduction, at 10 µM, stronger effect = higher value
Chain of Voltage-gated potassium channel subunit beta-2 (Rattus norvegicus) (P62483 whole entry, looked up): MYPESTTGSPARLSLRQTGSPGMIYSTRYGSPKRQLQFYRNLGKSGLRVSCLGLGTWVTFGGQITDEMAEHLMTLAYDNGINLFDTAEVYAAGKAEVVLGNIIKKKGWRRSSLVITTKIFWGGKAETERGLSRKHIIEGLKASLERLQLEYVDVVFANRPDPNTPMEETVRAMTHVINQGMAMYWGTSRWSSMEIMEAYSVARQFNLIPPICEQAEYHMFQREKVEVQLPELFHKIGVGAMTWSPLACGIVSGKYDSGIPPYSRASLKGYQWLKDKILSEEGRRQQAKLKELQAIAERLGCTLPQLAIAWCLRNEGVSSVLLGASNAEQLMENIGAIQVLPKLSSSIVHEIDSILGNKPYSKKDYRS

[6] = target: Voltage-gated potassium channel subunit beta-2 (Rattus norvegicus) (UniProt P62483); assay: KvBeta positive modulators, primary screen, biochemical, NADPH fluorescence (AID 623;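 active = NADPH fluorescence slope more negative than the mean of all samples by about 3 SD, 99.7% confidence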;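 also: fluorescence intensity change per second fitted from 20 to 320 s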); settings: Recombinant KvBeta, NADPH fluorescence decrease slope, 10 min; at 10 µM; stronger effect = lower value
[7] = target: Alpha-2C adrenergic receptor (Homo sapiens) (UniProt P18825); assay: modulators of alpha2C/GIRK thallium flux, primary screen, cell-based, HEK293 alpha2C/GIRK1/2 (AID 624;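 active = fluorescence slope after compound addition differing from the mean of all screened samples at 99.7% confidence, in either direction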;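 also: slope of fluorescence ratio to pre-addition baseline per second over 15 to 24 s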); settings: thallium flux BTC fluorescence, at 10 µM, actives lie on both sides
Chain of Alpha-2C adrenergic receptor (Homo sapiens) (P18825 whole entry, looked up): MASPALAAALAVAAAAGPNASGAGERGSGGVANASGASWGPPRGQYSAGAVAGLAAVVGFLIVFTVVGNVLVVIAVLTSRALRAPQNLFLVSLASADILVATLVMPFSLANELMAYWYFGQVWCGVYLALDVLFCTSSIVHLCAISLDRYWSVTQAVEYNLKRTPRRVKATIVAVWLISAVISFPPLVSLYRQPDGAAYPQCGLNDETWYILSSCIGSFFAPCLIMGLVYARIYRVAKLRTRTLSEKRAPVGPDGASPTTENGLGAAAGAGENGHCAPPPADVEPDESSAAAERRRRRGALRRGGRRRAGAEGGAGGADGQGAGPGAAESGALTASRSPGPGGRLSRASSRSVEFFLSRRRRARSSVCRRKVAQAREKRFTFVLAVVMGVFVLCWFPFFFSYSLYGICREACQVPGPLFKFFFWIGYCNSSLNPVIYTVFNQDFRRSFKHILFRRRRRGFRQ

[8] = inhibitors of larval lipid processing in zebrafish, primary screen, whole organism, PED6 fluorescence, gall bladder and intestine (AID 686;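 active = a full or partial loss of lipid-probe fluorescence in the fish gall bladder, intestine or both, judged by eye; inactive = no fluorescence loss, or compound toxic to the fish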;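 also: larvae 5 to 7 days old with five fish per well; signal comes from phospholipase A2 cleavage of quenched PED6 carried via bile; overnight exposure to compound and PED6 before scoring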); settings: Zebrafish larvae PED6 lipid processing, fluorescence scoring; screened at 20 µM (by protocol)
In short: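 system = live zebrafish larvae aged 5-7 days, whole organism | probe or stimulus = ingested quenched lipid PED6 at 100 nM | doses = 20 µM single dose | timing = overnight exposure | detection = fluorescence microscopy with visual scoring of gall bladder and intestine | read-out = visual per-well fluorescence inhibition score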

[9] = inhibitors of Chlamydomonas gravitaxis, primary screen, whole organism, Chlamydomonas reinhardtii, WT vs cilia-less mutant, absorbance, 96-well (AID 463189;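 active = inhibition at or above 50% relative to wild type and mutant plate controls; inactive = inhibition below 50%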;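 also: 0% = wild type cc124 cells in DMSO and 100% = ciliumless bld1 mutant cells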); settings: OD600 absorbance, 2 days, at 10 µM, stronger effect = higher value
[10] = measured here: cell density z-score
[11] = measured here: nuclear c-Myc green intensity z-score
[12] = measured here: nuclear pErk red intensity z-score, stronger effect = higher value

| SMILES | cell count [1] | inhibition [1] | inhibition [2] | nuclei count [2] [%] | z-score [3, 10] | z-score [3, 11] | z-score [3, 12] | inhibition [4] | fluorescence slope [5] | NADPH fluorescence slope [6] | slope [7] | outcome [8] | inhibition [9] |
| --- | --- | --- | --- | --- | --- | --- | --- | --- | --- | --- | --- | --- | --- |
| Cc1cc(C)n(C(=O)CNC(=O)CCc2ccccc2)n1 | 562 | -0.6% (inactive) | 62.6% (inactive) | 151 | 1.03 | -0.553 | -0.0899 | -1.75% (inactive) | -0.411 (inactive) | -2.5e-05 (inactive) | 0.00565 (inactive) | inactive | -9.43% (inactive) |
| CCOc1ccc(CC2CC(=O)NC2=O)cc1 (stereo unspecified) | 622 | 2.8% (inactive) | -113% (inactive) | 185 | -0.992 | -0.148 | 1.17 | -0.159% (inactive) | -0.484 (inactive) | -9.9e-05 (inactive) | 0.00492 (inactive) | inactive | 9.39% (inactive) |
| COc1ccc(/C(O)=C2\C(=O)C(=O)N(CCN3CCOCC3)C2c2ccccc2OC)cc1 (stereo unspecified) | 562 | -10.5% (inactive) | -38.1% (inactive) | 164 | 1.03 | -1.74 | 0.476 | -7.86% (inactive) | -0.486 (inactive) | -2.2e-05 (inactive) | 0.00695 (inactive) | inactive | -2.72% (inactive) |
| Clc1ccc2nc(CSc3nc4ccccc4o3)cn2c1 | 405 | -12.3% (inactive) | -79.3% (inactive) | 99.4 | -0.399 | -0.856 | -1.36 | 11.9% (inactive) | -0.49 (inactive) | -0.000153 (inactive) | 0.00552 (inactive) | inactive | -14.7% (inactive) |
| CC(=O)OC12CC3CC(C1)C(=NO)C(C3)C2 | 541 | -10.2% (inactive) | -145% (inactive) | 127 | 1.34 | -0.992 | -0.795 | 33.7% (inactive) | -0.512 (inactive) | -2.1e-05 (inactive) | 0.00472 (inactive) | inactive | 39.2% (inactive) |
| COc1ccc(C(=O)N2CCC(N3CCN(c4ccccc4)CC3)CC2)cc1OC | 420 | -28.9% (inactive) | -222% (inactive) | 170 | 1.05 | -0.675 | -0.812 | 17.7% (inactive) | -0.348 (inactive) | 9.9e-06 (inactive) | 0.00411 (inactive) | inactive | 29.9% (inactive) |
| Cc1occc(=O)c1OC(=O)Nc1ccccc1 | 477 | -8.6% (inactive) | -106% (inactive) | 154 | -0.12 | 2.47 | -1.69 | 14% (inactive) | -0.524 (inactive) | -2.3e-05 (inactive) | 0.00424 (inactive) | inactive | -3.66% (inactive) |
| CC(=O)C1(C)OC(N)=C(C#N)C(c2ccccc2)C1(C#N)C#N (stereo unspecified) | 511 | -7.2% (inactive) | -76.9% (inactive) | 155 | 0.834 | -0.296 | -1.55 | -2.91% (inactive) | -0.377 (inactive) | 2.9e-06 (inactive) | 0.00393 (inactive) | inactive | 23.7% (inactive) |
| O=C(C1=C(O)C(=O)N(CCN2CCOCC2)C1c1cccnc1)c1cc2ccccc2o1 (stereo unspecified) | 451 | 4.1% (inactive) | -45.7% (inactive) | 168 | -0.44 | 2.22 | 0.434 | 15% (inactive) | -0.41 (inactive) | -6.5e-05 (inactive) | 0.00612 (inactive) | inactive | -5.22% (inactive) |
| CCOC(=O)CC1=C(C(=O)OCC)C(c2cc(OC)c(OC)cc2OC)C(C#N)=C(N)O1 (stereo unspecified) | 433 | -10% (inactive) | -66.1% (inactive) | 106 | 1.93 | -1.51 | -0.137 | -8.27% (inactive) | -0.345 (inactive) | 6.8e-06 (inactive) | 0.00515 (inactive) | inactive | 15.6% (inactive) |
| COC(=O)c1sccc1NC(=O)c1c(C)cc(=O)oc1C | 553 | 2.4% (inactive) | -142% (inactive) | 138 | 0.942 | 0.338 | -0.793 | -8.76% (inactive) | -0.515 (inactive) | -3.4e-05 (inactive) | 0.00537 (inactive) | inactive | -11.2% (inactive) |
| COc1ccc(OC)c(C(O)c2coc3ccc(O)c(CN4CCOCC4)c23)c1 (stereo unspecified) | 395 | -2.4% (inactive) | -6.2% (inactive) | 142 | -0.303 | 0.452 | 0.346 | 1.42% (inactive) | -0.45 (inactive) | -6.9e-05 (inactive) | 0.00476 (inactive) | inactive | 36.3% (inactive) |
| Cc1ccc(C2C(C(=O)c3cc4ccccc4o3)=C(O)C(=O)N2CCN(C)C)o1 (stereo unspecified) | 352 | -3% (inactive) | 23.2% (inactive) | 101 | -1.49 | 2.05 | -0.073 | -6.48% (inactive) | -0.443 (inactive) | -2.4e-05 (inactive) | 0.00982 (inactive) | inactive | -11.1% (inactive) |
| Cn1c(NCCN2CCCCC2)cc(=O)n(C)c1=O | 625 | 4.3% (inactive) | -24.8% (inactive) | 125 | 1.35 | -0.0759 | -0.233 | -1.12% (inactive) | -0.492 (inactive) | -0.000171 (inactive) | 0.00437 (inactive) | inactive | 9.26% (inactive) |
| CC1CN(c2oc(-c3ccccc3Cl)nc2C#N)CC(C)O1 (stereo unspecified) | 355 | -5.2% (inactive) | -154% (inactive) | 83.5 | -0.0257 | -0.411 | -1.37 | -0.159% (inactive) | -0.433 (inactive) | -9.2e-06 (inactive) | 0.00575 (inactive) | inactive | -9.38% (inactive) |
| Cn1c(=O)c2c(nc(SCCN3CCCCC3)n2Cc2ccc(Cl)cc2)n(C)c1=O | 498 | -3.7% (inactive) | -203% (inactive) | 140 | 0.51 | -0.662 | -1.54 | 21% (inactive) | -0.526 (inactive) | -1.5e-05 (inactive) | 0.00528 (inactive) | inactive | 104% (active) |
| COC(=O)c1c(C)noc1-c1cc(C)on1 | 514 | 5.6% (inactive) | 63.3% (inactive) | 177 | -1.72 | 0.497 | 0.322 | 3.56% (inactive) | -0.533 (inactive) | -4e-05 (inactive) | 0.00511 (inactive) | inactive | -9.07% (inactive) |
| Cc1c(N=Cc2c(O)n(C3CCCCC3)c(=O)[nH]c2=O)c(=O)n(-c2ccccc2)n1C | 671 | -20.1% (inactive) | -93.8% (inactive) | 139 | -0.195 | -1.05 | 0.314 | 21% (inactive) | -0.396 (inactive) | -3e-05 (inactive) | 0.00508 (inactive) | active; weak signal in gallbladder and intestine | -4.72% (inactive) |
| Cc1cc(C)n(CC(=O)n2nc(C)cc2C)n1 | 519 | -6.2% (inactive) | -24.6% (inactive) | 81.7 | 0.222 | 0.17 | 0.394 | 5.95% (inactive) | -0.492 (inactive) | -2.9e-05 (inactive) | 0.00514 (inactive) | inactive | 15% (inactive) |
| Cn1c(=O)cc(NCc2ccccc2)[nH]c1=O | 451 | -5.5% (inactive) | -114% (inactive) | 164 | 1.39 | -0.42 | -0.956 | -0.624% (inactive) | -0.333 (inactive) | 5.7e-06 (inactive) | 0.00621 (inactive) | inactive | -4.62% (inactive) |
| C=C(c1ccc(OCCO)cc1)c1ccc(OCCO)cc1 | 323 | -11% (inactive) | -16.1% (inactive) | 129 | 0.426 | 0.397 | -0.652 | 1.6e-07% (inactive) | -0.405 (inactive) | -0.000129 (inactive) | 0.00576 (inactive) | inactive | 13.7% (inactive) |
| Cc1[nH]c(=O)[nH]c(=O)c1S(=O)(=O)N1CCCC1 | 473 | -7.5% (inactive) | -107% (inactive) | 116 | -1.16 | 0.0534 | 0.397 | -3.98% (inactive) | -0.476 (inactive) | -0.000255 (inactive) | 0.00533 (inactive) | inactive | -0.601% (inactive) |
| CCCCNC(=O)C(C#N)c1nc2ccccc2nc1N1CCN(Cc2ccc3c(c2)OCO3)CC1 (stereo unspecified) | 555 | -0.5% (inactive) | 21.5% (inactive) | 145 | -1.05 | -1.11 | 1.27 | 15% (inactive) | -0.362 (inactive) | -1.5e-05 (inactive) | 0.00451 (inactive) | inactive | 12.9% (inactive) |
| COc1cccc(-c2nc(N3CCC(C)CC3)c3ccccc3n2)c1O | 573 | -3.3% (inactive) | 48.3% (inactive) | 120 | 0.534 | -0.819 | 1.15 | -12.3% (inactive) | -0.409 (inactive) | -3.4e-05 (inactive) | 0.00378 (inactive) | inactive | 9.22% (inactive) |
| N#CC(C(=O)NC1CC1)c1nc2ccccc2nc1N1CCN(C/C=C/c2ccccc2)CC1 (stereo unspecified) | 507 | -4.6% (inactive) | -99.8% (inactive) | 164 | -0.376 | 0.378 | 1.69 | 2.46% (inactive) | -0.304 (inactive) | -1.2e-05 (inactive) | -0.000245 (inactive) | inactive | 26.9% (inactive) |
| CC(=O)c1c(C)c2c(n1CCN(C)C)CCCC2 | 518 | -10% (inactive) | 17.6% (inactive) | 93.6 | -0.53 | 2.44 | 1.25 | -11.5% (inactive) | -0.521 (inactive) | -1.7e-05 (inactive) | 0.0146 (active) | inactive | -13.1% (inactive) |
| CCOC(=O)CSC1=C(C#N)C(c2ccc(OC)cc2)C2=C(CC(C)(C)CC2=O)N1 (stereo unspecified) | 362 | -10.7% (inactive) | -126% (inactive) | 174 | 0.65 | -1.25 | -0.233 | -8.59% (inactive) | -0.411 (inactive) | -0.000354 (inactive) | 0.00489 (inactive) | inactive | 25.7% (inactive) |

Source: PubChem BioAssay
